In ChEMBL document CHEMBL3785056, “New imidazoquinoxaline derivatives: Synthesis, biological evaluation on melanoma, effect on tubulin polymerization and structure-activity relationships” (Bioorg Med Chem, 2016):
Active and inactive are the calls of the source. The calls are words filed in the database; no cut-off is given here.

Experiments:
[1] = system: A-375; assay: Antiproliferative activity against human A375 cells assessed as cell growth inhibition after 96 hrs by MTT assay; format: functional, cell-based; conditions: A-375, 96 h
In short: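 A375 cells in RPMI-1640 with 10% heat-inactivated FBS, 37 °C, 5% CO2, seeded 5000 cells/well and attached overnight. Exposed 96 h to […] in 1% DMSO/medium. MTT read at 570 nm after isopropanol/HCl solubilization. Survival given as % of vehicle control. IC50 taken from sigmoidal dose-response curves, at least three experiments in triplicate.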

[2] = target: Tubulin (Sus scrofa) (UniProt P02554+P02550); assay: Inhibition of pig brain tubulin polymerization at 5 uM by spectrophotometric analysis
Tubulin (Sus scrofa), sequence (P02550 whole entry, looked up): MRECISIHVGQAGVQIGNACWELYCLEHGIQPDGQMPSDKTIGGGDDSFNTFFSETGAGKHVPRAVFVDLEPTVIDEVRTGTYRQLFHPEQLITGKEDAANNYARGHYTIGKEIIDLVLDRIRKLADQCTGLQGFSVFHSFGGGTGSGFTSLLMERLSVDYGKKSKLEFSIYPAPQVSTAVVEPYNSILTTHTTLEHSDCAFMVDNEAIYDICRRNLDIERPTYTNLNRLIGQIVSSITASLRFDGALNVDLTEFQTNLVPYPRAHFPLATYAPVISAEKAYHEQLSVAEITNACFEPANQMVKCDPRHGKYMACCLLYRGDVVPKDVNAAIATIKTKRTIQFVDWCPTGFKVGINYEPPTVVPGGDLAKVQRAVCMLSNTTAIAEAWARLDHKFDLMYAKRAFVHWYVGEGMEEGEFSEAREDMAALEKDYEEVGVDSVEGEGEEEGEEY
Tubulin (Sus scrofa), sequence (P02554 whole entry, looked up): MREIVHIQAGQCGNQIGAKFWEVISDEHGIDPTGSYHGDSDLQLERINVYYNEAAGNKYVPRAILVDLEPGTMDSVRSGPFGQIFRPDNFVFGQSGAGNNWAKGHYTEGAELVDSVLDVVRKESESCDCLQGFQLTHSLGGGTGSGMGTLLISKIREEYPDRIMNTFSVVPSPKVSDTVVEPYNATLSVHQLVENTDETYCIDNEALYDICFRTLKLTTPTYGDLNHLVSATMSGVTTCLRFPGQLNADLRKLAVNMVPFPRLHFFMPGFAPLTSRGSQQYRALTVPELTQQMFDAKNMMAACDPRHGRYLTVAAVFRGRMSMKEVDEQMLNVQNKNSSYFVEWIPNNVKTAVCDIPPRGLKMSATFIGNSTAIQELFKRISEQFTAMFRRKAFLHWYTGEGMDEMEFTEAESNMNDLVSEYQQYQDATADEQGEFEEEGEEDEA
In short: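 Compound 5 µM final, DMSO as negative control. Polymerization at 37 °C followed by turbidity at 350 nm, with ice added after 45 min to check depolymerization. Given as % inhibition from three independent experiments.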

[3] = system: A-375; assay: Cell cycle arrest in human A375 cells assessed as effect on number of cells at G0/G1 phase after 24 hrs by propidium iodide staining based flow cytometric analysis; format: functional
In short: (§1)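 A375 cells treated 24 h, washed in PBS and pelleted at 400g, 4 °C. Pellet lysed in ice-cold hypotonic solution (PI 25 µg/ml, 0.1% trisodium citrate, RNase A, 0.1% Triton X-100) and held overnight on ice. DNA content read by flow cytometry, giving G0/G1, S and G2/M percentages.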

[4] = system: A-375; assay: Cell cycle arrest in human A375 cells assessed as effect on number of cells at S phase after 24 hrs by propidium iodide staining based flow cytometric analysis; format: functional; in short: as §1
[5] = system: A-375; assay: Cell cycle arrest in human A375 cells assessed as accumulation of cells at G2/M phase after 24 hrs by propidium iodide staining based flow cytometric analysis; format: functional; in short: as §1

| Structure (SMILES) | IC50 [1] | inhibition [2] | Activity [3] | Activity [4] | Activity [5] |
| --- | --- | --- | --- | --- | --- |
| CNc1nc2ccccc2n2c(-c3ccc(OC)c(OC)c3)cnc12 | 0.3 µM | 63% | – | – | – |
| CNc1nc2ccccc2n2c(-c3cccc(OC)c3)cnc12 | – | 84% | Dose-dependent effect | Dose-dependent effect | Dose-dependent effect |
| CNc1nc2ccccc2n2c(-c3ccc(OC)cc3)cnc12 | – | 99% | Dose-dependent effect | Dose-dependent effect | Dose-dependent effect |
| CNc1nc2ccccc2n2c(-c3cc(OC)cc(OC)c3)cnc12 | 0.22 µM | 98.5% | Dose-dependent effect | Dose-dependent effect | Dose-dependent effect |
| CNc1nc2ccccc2n2c(-c3cc(OC)ccc3OC)cnc12 | 1.2 µM | 3% | – | – | – |
| CNc1nc2ccccc2n2c(-c3cccc(O)c3)cnc12 | 1.25 µM | inactive | – | – | – |
| CNc1nc2ccccc2n2c(-c3cc(OC)c(OC)c(OC)c3)cnc12 | 1.8 µM | inactive | – | – | – |
| COc1cccc(-c2cnc3c(N)nc4ccccc4n23)c1 | 0.2 µM | 41% | – | – | – |
| Nc1nc2ccccc2n2c(-c3cccc(O)c3)cnc12 | 2.4 µM | 11.3% | – | – | – |
| CNc1nc2ccccc2n2c(-c3ccccc3OC)cnc12 | – | inactive | – | – | – |
| CNc1nc2ccccc2n2c(-c3cccc(OC)c3O)cnc12 | 0.077 µM | 90% | – | – | – |
| COc1cc2c(c(OC)c1OC)-c1ccc(OC)c(=O)cc1[C@@H](NC(C)=O)CC2 [COLCHICINE] | 0.01 µM | – | – | – | – |
| CNc1nc2ccccc2n2c(-c3ccc(OC)c(OC)c3OC)cnc12 | 1.5 µM | inactive | – | – | – |
| CNc1nc2ccccc2n2c(-c3cccc(OC)c3OC)cnc12 | 5.9 µM | inactive | – | – | – |
| CNc1nc2ccccc2n2c(-c3c(OC)cc(OC)cc3OC)cnc12 | 2.3 µM | inactive | – | – | – |
